Screening results deposited in PubChem by Johns Hopkins Ion Channel Center.
This is a sample that favours compounds with a hit; in the whole collection about 2.9% have one here.
TRPC4 act = TRPC4 (mouse) channel activation | Q9QUQ5 | HEK293 TRPC4beta/mu-opioid, Fluo4 calcium fluorescence; hits give high values | B-score at 10 µM | 310,000 compounds, 0.49% hits;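 active means B-score above 5 SD of library B-scores, and initial fluorescence ratio not above library mean plus 5 SD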;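 further: positive B-score marks a calcium rise read as TRPC4 activation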
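Assay system: HEK293 stable line with TRPC4beta plus mu-opioid receptor; schedule: 45 min room-temperature Fluo4 loading, 110 s read; technique: kinetic Fluo4 calcium fluorescence; evaluation: integrated baseline-normalised fluorescence ratio, converted to per-well B score; controls: buffer (low) and maximal DAMGO (high)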
TRPC6 activator = mouse TRPC6 channel activation; Q61143; HEK293-TRPC6 membrane potential dye fluorescence; hits give high values; B-score at 10 µM; 310,000 compounds, 0.13% hits;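 active means B-score of the integrated fluorescence ratio above library mean plus 3 SD, and starting fluorescence ratio within library mean plus 5 SD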;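 further: higher score means more depolarization so channel activation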
TRPC4 PAM = allosterically enhances the mouse TRPC4 cation channel; Q9QUQ5; HEK293 TRPC4beta/mu-opioid, DAMGO EC20, Fluo-4 Ca2+ flux; hits give high values; B-score at 10 µM; 310,000 compounds, 0.42% hits;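 active means B-score of calcium response area above 5 SD of library B-scores, with initial fluorescence ratio within 5 SD of library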;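 further: B-score of integrated fluorescence ratio over time as area under calcium response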
Kir21 inh = inhibitors of mouse Kir2.1 inward-rectifier potassium channel; HEK293-Kir2.1, FluxOR thallium flux fluorescence; hits give low values; B-score at 10 µM; 310,000 compounds, 0.85% hits; P35561;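 active means fluorescence ratio B-score at or below minus 3 SD of library scores, with starting-brightness B-score within 2 SD, cut at about -4.2 in these data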;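 further: channel flux triggered by added potassium and thallium sulfate stimulus; B-score of peak minus minimum fluorescence over baseline after thallium stimulus; more negative B-score means stronger Kir2.1 block with less thallium influx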
Target sequence (P35561 whole entry, looked up): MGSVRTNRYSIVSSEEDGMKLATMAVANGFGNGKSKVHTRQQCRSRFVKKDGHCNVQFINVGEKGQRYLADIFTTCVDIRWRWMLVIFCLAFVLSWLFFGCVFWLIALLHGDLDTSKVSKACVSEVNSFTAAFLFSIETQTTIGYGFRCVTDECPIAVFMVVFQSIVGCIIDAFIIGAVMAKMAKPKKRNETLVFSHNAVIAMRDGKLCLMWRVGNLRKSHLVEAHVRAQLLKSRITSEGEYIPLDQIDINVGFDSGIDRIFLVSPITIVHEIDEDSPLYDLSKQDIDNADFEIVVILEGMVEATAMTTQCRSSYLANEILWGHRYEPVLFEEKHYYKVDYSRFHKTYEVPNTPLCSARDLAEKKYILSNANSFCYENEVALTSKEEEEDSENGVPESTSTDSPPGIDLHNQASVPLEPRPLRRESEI
TRPC6 inh = blocks the mouse TRPC6 cation channel; HEK293-TRPC6, membrane potential dye, ACh-evoked depolarization; hits give low values; B-score at 10 µM; 310,000 compounds, 1.1% hits; AID 2553;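 active means B-score under library mean minus 3 SD, initial fluorescence not abnormally high, positive integrated signal ratio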;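 further: B-score derived from integrated fluorescence ratio over the kinetic read; more negative B-score means stronger inhibition of depolarization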
TRPC4 inh = TRPC4 (mouse) channel inhibition; Q9QUQ5; HEK293 TRPC4beta/mu-opioid, DAMGO-evoked Fluo4 calcium flux; hits give low values; B-score at 10 µM; 300,000 compounds, 0.39% hits;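 active means B-score over 3 SD under the library average, no early fluorescence shift, positive overall ratio signal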
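Assay system – HEK293 line stably carrying TRPC4beta and mu-opioid receptor · Doses – single dose · Detection – Fluo4 calcium-dye fluorescence, kinetic read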
TRPC4 spec 2 = mouse TRPC4 off-target activity of TRPC6 inhibitors, second screen; shares compounds with TRPC6 inh; HEK293 TRPC4/MOR, membrane potential dye fluorescence; channel activated by saturating DAMGO dose; inhibition, % at 10 µM; 920 compounds, 42% hits;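 active means compounds whose fluorescence signal differed from control wells by over 3 SD, either direction, in both duplicate plates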
TRPC4 spec = tests whether TRPC6 inhibitors also affect mouse TRPC4 | 920 compounds, 61% hits | shares compounds with TRPC6 inh | AID 2777 | activity change, negative = inhibition, % at 10 µM | HEK293 TRPC4/mu-opioid, membrane potential fluorescence;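 active means rise or fall in signal beyond 3 SD of buffer-only wells in both replicate plates, either sign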;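 further: integrated kinetic ratio of fluorescence range over baseline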
HEK293 MPD ctr 2-1 = parental HEK293 nonspecific activity of TRPC6 inhibitors, second screen | shares compounds with TRPC6 inh | parental HEK293 membrane potential dye fluorescence; maximal acetylcholine challenge after compound addition | signal change vs control, % at 10 µM | 920 compounds, 31% hits | AID 2779;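 active means membrane potential signal moving either way by over 3 SD of the maximum-effect control, in both duplicate plates, meaning non-specific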
HEK293 MPD ctr-1 = counter-screen for TRPC6 inhibitors: effect in parental HEK293 cells | parental HEK293 membrane potential dye fluorescence | membrane potential signal change, % at 10 µM | 920 compounds, 60% hits | shares compounds with TRPC6 inh | AID 2780;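 active means membrane potential signal shifting up or down by more than 3 SD of buffer-only wells, on both duplicate plates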
HEK293 MPD ctr-2 = checks TRPC6 modulator effects in parental HEK293 cells; shares compounds with TRPC6 inh; membrane potential dye fluorescence; membrane potential signal change, % at 10 µM; 2,400 compounds, 51% hits; AID 488924;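 active means membrane potential signal moves up or down beyond 5 SD from buffer-only wells, on both duplicate plates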
HEK293 MPD ctr 2-2 = parental HEK293 nonspecific activity of TRPC6 modulators, second screen; inhibition, % at 10 µM; shares compounds with TRPC6 inh; membrane potential dye fluorescence; after compound, maximal acetylcholine stimulation; 2,400 compounds, 14% hits;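 active means membrane potential signal drops by more than 5 SD from the mean control signal, in both duplicate plates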;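 further: plate controls were acetylcholine ECmax control wells for no effect and buffer only wells for full effect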
TRPC4/MOR mod = tests whether TRPC6 modulators also affect mouse TRPC4; AID 488927; shares compounds with TRPC6 inh; percent change from control (negative = decrease, positive = increase), % at 10 µM; 2,400 compounds, 69% hits; HEK293 TRPC4/mu-opioid, membrane potential fluorescence;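 active means membrane potential signal moved up or down beyond 5 SD of buffer control wells, in both duplicate plates, actives on both sides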;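 further: plate controls were assay buffer wells for no effect and DAMGO maximal-effect wells for full effect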
TRPC4 ctr inh 2 = second check of whether TRPC6 modulators also affect mouse TRPC4; shares compounds with TRPC6 inh; HEK293 TRPC4/mu-opioid, membrane potential dye fluorescence; stimulated with maximal-effect DAMGO; 2,400 compounds, 55% hits; AID 488928; inhibition, % at 10 µM;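 active means drop in membrane potential signal beyond 5 SD of the control wells in both duplicate plates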;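 further: TRPC4 counter screen for TRPC6 hits run under conditions tuned for TRPC6 not TRPC4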
TRPC6 block conf = mouse TRPC6 inhibitor confirmation; shares compounds with TRPC6 inh; HEK293-TRPC6, membrane potential dye, ACh-evoked depolarization; inhibition, % at 10 µM; 3,300 compounds, 43% hits; AID 488960;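 active means fluorescence ratio falls more than 5 SD below the full-stimulation control mean, in both duplicate runs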;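 further: integrated fluorescence ratio of peak minus minimum over baseline after agonist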
TRPC6 act confirm = confirmation of mouse TRPC6 activators | shares compounds with TRPC6 inh | HEK293-TRPC6 membrane potential dye fluorescence, FDSS | activation, % at 10 µM | 2,800 compounds, 11% hits;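 active means ratio signal rise beyond 5 SD above unstimulated control wells' mean, seen in both duplicate runs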;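 further: plate controls were buffer EC0 wells for no effect and acetylcholine ECmax response for full effect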
The depositor's hits bear a star; i = inactive; . = no result shown.

SMILES | TRPC4 act | TRPC6 activator | TRPC4 PAM | Kir21 inh | TRPC6 inh | TRPC4 inh | HEK293 MPD ctr-2 | HEK293 MPD ctr 2-2 | TRPC4/MOR mod | TRPC4 ctr inh 2 | TRPC6 block conf | TRPC6 act confirm | others
CC(C)Oc1ccc(C(=O)Nc2ccc(Cl)c(S(=O)(=O)Nc3ccc(Cl)cc3)c2)cc1 | i | i | i | -0.98 | i | i | . | . | . | . | . | .
CCN(CC)CCNc1cc(C)nc2c1C(=O)C(=O)C=C2N1CCCCC1 | i | i | i | 3.85 | -7.46* | i | -273.5%* | i | -46.5%* | 39.0%* | i | i
O=C(c1ccc(-n2cccn2)cc1)N1CCc2ccccc2C1 | i | i | i | 0.04 | i | i | . | . | . | . | . | .
Cc1cc(NCCCn2ccnc2)n2nc(-c3ccc(F)cc3)cc2n1 | i | i | i | -3.12 | -10* | i | -299.5%* | 92.5%* | -53.5%* | 62.0%* | 72.0%* | i
CN1CCN(c2nc(-c3cccnc3)nc3ccccc23)CC1 | i | i | i | 1.53 | -8.09* | i | -320.5%* | 69.0%* | -57.0%* | 66.5%* | 56.5%* | i
CC(=O)N1CCC(=NNC(=O)c2cccs2)CC1 | i | i | i | -2.89 | i | i | . | . | . | . | . | .
Cc1nn(-c2cc(C(F)(F)F)ccc2Cl)c2nc(C(F)(F)F)[nH]c(=O)c12 | i | i | i | -1.69 | i | i | . | . | . | . | . | .
COCCN(CCOC)c1nc(S(=O)(=O)c2ccc(C)cc2)c(Cl)s1 | i | i | i | -1.19 | -5.41* | i | 106.0%* | i | 23.5%* | i | i | .
CC(=O)c1cnn(-c2nc3c(C)cccc3s2)c1C | i | i | i | 2.57 | i | i | . | . | . | . | . | .
COc1ccc(/C=N/NC(=O)CCN2CCCCC2c2cccnc2)cc1Cn1cc([N+](=O)[O-])cn1 (centres undefined) | i | i | i | -0.21 | i | i | . | . | . | . | . | .
CC(OC(=O)Cc1ccccc1[N+](=O)[O-])C(=O)Nc1ccc(Cl)cn1 (centres undefined) | i | i | i | 0.15 | i | i | . | . | . | . | . | .
COc1cc(-c2nc(CN3CCN(C(=O)c4ccco4)CC3)c(C)o2)ccc1F | i | 12.5* | i | -1.46 | -6.29* | i | i | i | 11.5%* | i | 61.5%* | 139.0%*
O=C(NCc1ccco1)C1CCN(C(=O)c2cc3sccc3n2Cc2ccc(Cl)cc2)CC1 | i | i | i | 0.6 | i | i | . | . | . | . | . | .
COc1ccc2nc(C)cc(Nc3ccc(N4CCOCC4)cc3)c2c1 | i | i | i | 0.1 | i | i | . | . | . | . | . | .
O=[N+]([O-])c1ccc(O)c2ncccc12 | i | i | i | -0.09 | i | i | . | . | . | . | . | .
O=C(NN1C(=O)C2C3C=CC(C3)C2C1=O)c1ccccc1 (centres undefined) | i | i | i | 0.01 | i | i | . | . | . | . | . | .
CN1CCN(CCCN(Cc2ccco2)C(=S)Nc2ccc(Cl)cc2)CC1 | i | i | i | 0.86 | i | i | . | . | . | . | . | .
O=C(Nc1ccc(F)c(Cl)c1)C1CC(=O)N(Cc2ccccc2)C1 (centres undefined) | i | i | i | 0.01 | -6.12* | i | i | i | -8.5%* | i | i | i
CN(C)CCN(C(=O)c1cccs1)c1nc2cc3c(cc2s1)OCCO3 | i | i | i | -0.06 | -7.99* | i | . | . | . | . | 96.5%* | i | TRPC4 spec 2=43.5%*;TRPC4 spec=-17.6%*;HEK293 MPD ctr 2-1=i;HEK293 MPD ctr-1=-229.5%*
COc1ccc(N(C(=O)Cn2nnc(-c3ccc(Cl)cc3)n2)C(C(=O)NCC2CCCO2)c2ccc(C)cc2)cc1 (centres undefined) | i | i | i | -1.33 | i | i | . | . | . | . | . | .
CCOC(=O)c1cn(CC)c2cc3c(cc2c1=O)OCO3 | i | i | i | 0.76 | -5.79* | i | -126.0%* | i | -31.5%* | 32.5%* | i | i
O=C(O)c1cc(Br)ccc1NS(=O)(=O)c1cccc2nsnc12 | i | 12.8* | i | 1.22 | i | i | i | i | 15.5%* | i | i | 33.5%*
O=C(c1ccccc1)N1CCN(C2C3CC4CC(C3)CC2C4)CC1 (centres undefined) | i | i | i | -3.24 | -9.55* | i | . | . | . | . | i | . | TRPC4 spec 2=i;TRPC4 spec=2.6%*;HEK293 MPD ctr 2-1=i;HEK293 MPD ctr-1=6.7%*
Cc1nc(N2CCN(C)CC2)c2sc(=S)n(C)c2n1 | i | i | i | 1.21 | -5.16* | i | -157.5%* | i | -25.0%* | i | i | i
Cc1cccc(-c2cc3nc(C)c(C)c(NCCCn4ccnc4)n3n2)c1 | i | i | i | -1.13 | -7.37* | i | . | . | . | . | 76.1%* | i | TRPC4 spec 2=58.0%*;TRPC4 spec=-18.2%*;HEK293 MPD ctr 2-1=i;HEK293 MPD ctr-1=i
c1csc(C2Nc3ccccc3-c3nc4ccccc4n32)c1 (centres undefined) | i | i | i | -4.48* | -6.64* | i | . | . | . | . | i | i | TRPC4 spec 2=i;TRPC4 spec=9.1%*;HEK293 MPD ctr 2-1=i;HEK293 MPD ctr-1=2.3%*
COc1ccc(/C=N/NC2=NS(=O)(=O)c3ccccc32)cc1 | i | i | i | 0.04 | i | i | . | . | . | . | . | .
COc1ccc2[nH]c(C(=O)NCCCn3ccnc3)cc2c1 | i | i | i | -0.1 | i | i | . | . | . | . | . | .
